# This is a sample that favours compounds with a hit; in the whole collection about 3% have one here.
# 5HT1E ag = agonists of human 5-HT1E serotonin receptor; CHO 5-HT1E Ga15 NFAT-bla reporter, FRET; 0% DMSO wells, 100% control agonist wells; activation, % at 6 µM; hit rate 0.69% among 65,000;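 active = activation above a set limit, the screen-wide mean activation plus 3 SD, cut at about 8.5% in these data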;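 also: 100% = positive control agonist at 1 µM giving full maximal response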
# Target sequence (P28566 whole entry, looked up): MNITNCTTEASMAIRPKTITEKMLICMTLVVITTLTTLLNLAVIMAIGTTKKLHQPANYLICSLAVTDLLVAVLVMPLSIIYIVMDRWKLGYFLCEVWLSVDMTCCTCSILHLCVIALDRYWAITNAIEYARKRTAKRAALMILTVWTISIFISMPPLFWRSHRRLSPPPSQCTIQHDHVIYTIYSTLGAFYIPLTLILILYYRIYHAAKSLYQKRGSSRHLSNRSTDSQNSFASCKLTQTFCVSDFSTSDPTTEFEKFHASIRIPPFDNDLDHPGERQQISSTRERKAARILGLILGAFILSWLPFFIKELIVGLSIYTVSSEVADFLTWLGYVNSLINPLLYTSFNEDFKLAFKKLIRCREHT
# 5-HT1A blocker = antagonists of human 5-HT1a serotonin receptor; CHO 5-HT1a Ga15 NFAT-bla reporter, antagonist mode; inhibition, % at 10 µM; hit rate 0.68% among 62,000; AID 612;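 active = inhibition above the mean of all tested compounds plus 3 SD, cut at about 43% in these data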;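 also: receptor stimulated by 5-CT agonist at 100 nM near EC80; beta-lactamase reporter measured by ratiometric fluorescence of a cleavable substrate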
# S1P3 agonist = activates the human S1P3 receptor; hit rate 0.1% among 60,000; activation, % at 4.5 µM; S1P3 NFAT-BLA reporter cells, agonism, FRET ratio; relative to 1 µM S1P, basal subtracted; Q99500;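 active = activation above the screen-wide mean plus 3 SD, cut at about 4.5% in these data, passing the limit was not always enough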
#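 Material: Human S1P3 NFAT-BLA reporter CHO cells | Incubation: Overnight plating, 4 h compound 37 °C, 2 h substrate RT | Signal: FRET β-lactamase substrate fluorescence, excitation 405 nm, 460/535 nm emission ratio, background-subtracted | Compound: 4.5 µM final, single dose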
# HTR1A agonist = 5-HT1a (human) receptor agonism; CHO 5-HT1a Ga15 NFAT-bla reporter, FRET ratio; 0% basal, 100% maximal reference agonist; P08908; activation, % at 10 µM; hit rate 0.56% among 65,000;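 active = activation above the screen-wide mean activation plus 3 SD, cut at about 19% in these data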;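 also: 0% = DMSO wells and 100% = 5-CT at EC100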
# S1P1 ag pot = S1P1 (human) agonism or agonism potentiation; P21453; S1P1 CRE-bla cells, forskolin, beta-lactamase FRET, potentiator mode; S1P1 agonist co-added at EC20, 2 nM; 100% = saturating reference agonist, 0% = basal; activation, % at 9.5 µM; hit rate 0.57% among 56,000;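 active = activation above a cutoff set at the mean activation of all tested compounds plus 3 SD, cut at about 54% in these data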;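 also: forskolin at 4 µM as EC80 and the EC20 agonist is SEW2871; 100% = SEW2871 at its EC100 plus forskolin at EC80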
# 5HT1E antag = 5-HT1E (human) receptor antagonism; P28566; CHO 5-HT1E Ga15 NFAT-bla reporter, FRET, antagonist; inhibition, % at 6 µM; hit rate 0.99% among 65,000; AID 571;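 active = inhibition above a set limit, the mean inhibition across every tested compound plus 3 SD, cut at about 29% in these data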;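 also: signal is the 460 over 535 nm emission ratio of beta-lactamase substrate; 0% = agonist plus DMSO wells and 100% = wells without agonist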
# * hit, by the source's call; . = no result given.
SMILES,5HT1E ag,5-HT1A blocker,S1P3 agonist,HTR1A agonist,S1P1 ag pot,5HT1E antag
Cc1ccc(-c2nc3ccccc3[nH]2)cc1NC(=O)c1ccco1,-0.8,-1.3,-1.8,-0.5,-19.2,11.0
CCn1c(SCC(=O)NCC2CCCO2)nc2c(c1=O)SC(C)C2 (centres undefined),0.9,-10.3,-0.2,19.5*,-13.8,-8.4
Cc1ccc(-n2c(=O)c(C#N)cc3c(=O)n4ccccc4nc32)cc1,7.8,-25.2,4.2,30.0*,-11.4,-5.9
CCOC(=O)c1nc(S(C)(=O)=O)ncc1Cl,-0.3,86.0*,0.0,-1.8,-53.5,75.3*
CC(C)(C)NCC(O)COc1ccccc1C(C)(C)C (centres undefined),0.4,80.1*,-0.2,-1.7,17.4,4.6
O=C(NCc1ccco1)C(C(=O)c1ccc(F)cc1)n1ccccc1=O (centres undefined),-0.5,12.3,0.5,-2.4,15.4,-3.0
CCC(Oc1ccccc1)C(=O)N1CCC(C(N)=O)CC1 (centres undefined),0.2,7.2,0.6,20.1*,.,-10.8
Cc1sc2ncnc(SCC(=O)NC(=O)NCc3ccco3)c2c1C,-0.1,27.2,-0.5,98.4*,-28.4,27.8
COc1ccc(-n2ncc3c(NCCCn4ccnc4)ncnc32)cc1,-0.2,.,-5.0,2.1,1.0,3.4
C=CCn1c(SCC(=O)N2CCOCC2)nc2scc(-c3ccco3)c2c1=O,-1.8,1.3,-1.0,28.6*,-26.8,12.6
COC(=O)c1ccc(-c2sc3nc(N4CCOCC4)c4c(c3c2N)CCCC4)o1,5.4,.,1.1,25.5*,-34.0,11.8
Cc1cc(C)nc(-n2nc(C)c(Sc3ccc(F)cc3)c2N)n1,-0.3,-12.0,60.1*,10.8,-74.5,-1.1
Cc1c[nH]c2cccc(OCC(O)CNC(C)(C)C)c12 (centres undefined),1.7,82.5*,-0.1,-3.3,-12.0,0.8
Cc1ccc(OCCn2c(NC(=O)c3ccco3)nc3ccccc32)cc1,0.6,39.1,-1.5,-2.5,-8.7,4.7
CCOc1ccc(-n2c(SCc3nc(-c4cccs4)no3)nnc2-c2ccncc2)cc1,-0.3,49.5*,-1.2,6.2,-12.0,13.5
COc1cccc(C(=O)Nc2ccc3nc(N4CCN(c5ncccn5)CC4)cc(C)c3c2)c1OC,1.1,24.2,.,4.4,.,29.9*
Clc1ccccc1CSc1nnc(-c2ccccn2)n1Cc1ccco1,-2.0,31.9,.,-1.9,.,2.7
CCCc1ccc(Oc2cn[nH]c2-c2ccc(O)cc2O)cc1,-0.8,24.9,-1.2,-2.6,74.3*,11.6
O=c1c2ccccc2c2ccccc2c(=O)n1CC1CCCO1 (centres undefined),0.2,-6.2,-1.4,-2.7,-4.0,34.8*
COc1cc(OC)c(OC)cc1CN1CCN(c2ccccc2OC)CC1,23.4*,46.3*,-1.0,-1.1,.,18.6
CSc1nc(N2CCOCC2)c2c3c(sc2n1)CCC3,-1.5,-4.4,-0.2,1.0,17.1,28.9*
c1coc(CNc2ncnc3c2oc2ccccc23)c1,0.4,-7.7,-0.9,0.4,17.8,-1.0
CCCn1c(SCc2nc(-c3cccs3)no2)nnc1-c1ccncc1,-0.1,-3.1,-0.4,-4.3,.,0.5
COc1cccc(C2C=C(c3ccc(OC)cc3OC)Nc3nnnn32)c1 (centres undefined),0.1,7.8,-1.0,1.6,12.6,20.0
Cc1cc(NC(=O)Cn2cnc3sc(C)c(-c4ccccc4)c3c2=O)no1,-0.6,10.5,0.2,-2.8,0.8,-0.2
SMILES,5HT1E ag,5-HT1A blocker,S1P3 agonist,HTR1A agonist,S1P1 ag pot,5HT1E antag
CCOc1ccccc1N1CCN(Cc2ccc(OC)c(OC)c2)CC1,20.1*,57.2*,-1.3,-1.9,-1.0,-2.6
CCCCNC(=O)c1cc2c(=O)n3cccc(C)c3nc2n(Cc2ccncc2)c1=N,2.2,-0.5,0.8,11.5,-47.3,-24.6
CCOC(=O)c1ccc(N2C(=O)C3ON(c4ccccc4)C(c4ccco4)C3C2=O)cc1 (centres undefined),1.0,0.6,0.0,1.4,-8.0,-1.8
CC(C)Oc1ccccc1C1CC(=O)Nc2cc3c(cc21)OCCO3 (centres undefined),-1.1,50.1*,-2.3,-4.9,-23.9,62.6*
CCn1c(N2CCN(CC(=O)Nc3cccc(C)c3C)CC2)nc2ccccc21,2.7,-2.5,-0.2,-0.8,2.6,-9.3
O=C(NCN1CCN(c2ccccc2F)CC1)c1ccccc1,10.3*,14.6,-0.5,-2.0,-0.7,-2.0
CCN1CCN(Cc2ccc(OC)c(OCc3ccccc3)c2)CC1,0.2,5.5,-1.0,-1.5,4.8,-4.7
Nc1nonc1-c1nc2ccccc2n1CC(=O)N1CCCCC1,-0.1,6.7,0.2,0.0,15.3,5.2
O=C1CC(N2CCN(S(=O)(=O)c3ccc(Cl)cc3)CC2)C(=O)N1CCc1ccccc1 (centres undefined),-1.1,-1.6,0.0,-3.9,19.8,0.7
COc1ccccc1N1CCN(Cc2ccc(Br)o2)CC1,5.5,9.8,-0.8,-1.2,-3.2,-1.8
O=C(O)c1cc(-c2ccco2)nc2ccc(Br)cc12,0.2,8.1,-0.3,-2.5,-2.6,2.7
CCOC(=O)c1cccc2c1-c1ccccc1/C2=N/O,0.2,30.4,-1.4,-1.9,62.0*,21.1
CCCCOc1ccc(CN(C)c2ncnc(N)n2)cc1,-0.5,.,-6.1,-0.3,4.2,31.8*
c1ccc(-c2ccc(-c3nc(-c4ccncc4)no3)cc2)cc1,0.3,-24.5,-1.4,-0.4,84.7*,-4.1
CCOC(=O)/C(N=O)=C(\O)C1CCN(C(=O)OCC)CC1,0.5,-15.9,-0.3,-3.0,3.5,-1.7
COc1ccccc1N1CCN(Cc2cccc(OC)c2OC)CC1,3.4,40.5,-1.8,-2.2,-11.7,-0.2
COc1ccccc1N1CCN(C(c2ccc(F)cc2)c2nnnn2C(C)C)CC1 (centres undefined),0.6,42.6*,-0.6,-3.3,-14.1,6.6
Cc1cc(C(=O)N2CCN(C(c3ccccc3)c3ccccc3)CC2)no1,-0.8,-3.8,4.7,0.7,69.4*,-2.1
CCOC(=O)c1cccc(NC(=O)C2CCCN2S(=O)(=O)c2cccc3cccnc23)c1 (centres undefined),1.0,2.9,-1.1,-2.8,2.3,8.8
Cc1c(=O)n(OCc2ccccc2F)c2ccccc2[n+]1[O-],-1.1,-4.2,0.4,24.6*,-15.3,-9.0
CCOC(=O)c1c(NC(=O)CSc2nnc(-c3ccccc3C)n2C)sc(C(C)=O)c1C,-0.7,3.9,-0.7,1.9,16.2,24.6
COc1ccc(C(O)C(CN2CCOCC2)c2ccccc2)cc1F (centres undefined),0.0,-7.2,-0.1,-0.4,-3.6,-1.2
Cc1cc(C2C(=O)CC(=O)CC2c2ccccc2)on1 (centres undefined),12.2*,6.6,0.0,-1.1,-3.2,6.0
